Here are results for 48 sequences from the EternaBench riboswitch data.

As a reminder, the apparent Kd is a dissociation constant that holds for the conditions of the assay.

This series has as its system MS2 coat protein. As to the kind of experiment: apparent Kd, MS2 coat protein; higher = weaker binding; RNA-MaP array; FMN 200 µM where present. Summed up: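 Stalled E. coli RNA polymerase produced the designs on Illumina sequencing-chip clusters. SNAP-549-labelled MS2 coat protein was added from 0.7 or 1.5 nM, doubling to 3 µM, without and then with constant ligand, in 100 mM Tris-HCl pH 7.5, 80 mM KCl, 4 mM MgCl2, BSA, DTT, yeast tRNA and Tween-20. The apparent Kd is the median of filtered per-cluster fits of green signal normalised to red-channel RNA signal and control-cluster median Fmax.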

Where [1] appears, read: designed as: OFF switch for flavin mononucleotide, no ligand.
The mark [2] stands for this setting: ligand present: flavin mononucleotide, designed as: OFF switch for flavin mononucleotide.
Setting [3] is: designed as: ON switch for flavin mononucleotide, no ligand.
Where [4] appears, read: ligand present: flavin mononucleotide, designed as: ON switch for flavin mononucleotide.

In the case of “GUACAGUAGUGAGGAUAUACGAGAUCGAUAGAUCGGCGAUCCAAUUAUACAUGAGGAUCACCCAUGUAGAAGGCACUUCUGUAC”, the “apparent Kd” value under setting [1] came to 8.37 nM and the “apparent Kd” value under setting [2] amounted to 66.9 nM.

Turning to “CGUUGUUCCGCAGGAUAUGCAUUGGAUUACAAUGCAGAAGGGCGAUUACAUGAGGAUCACCCAUGUGUGGACAAUAAGGAAGAG”, the “apparent Kd” value is, setting by setting: under setting [3], 1490 nM; under setting [4], 142 nM.

Take “CGUUGUUAAGGAUAUGGACUCUUGAACAUGAGGAUCACCCAUGUGCGCGUGGUCUAAAUACCAGAAGGUGGCCGCC”: the “apparent Kd” value reads like this: under setting [1], 31.7 nM; under setting [2], 29.3 nM.

For the sequence “UUGUUAUAUGUAGGAUAUGCAUAUUGUUGUUAUGCAGAAGGACAUGAGGAUCACCCAUGUAUAUUAUUGUUAUAUAUUGUAUAU”, the “apparent Kd” value runs as follows: under setting [1], 25.4 nM; under setting [2], 34.6 nM.

Regarding “CCUCACAGAGGAUAUACGUCCACUGAACCCAUGAGGUUGCCACAUGAGGAUCACCCAUGUAGAAGGCUGUGCUG”, the “apparent Kd” value reads like this: under setting [1], 20.1 nM; under setting [2], 42.9 nM.

“ACGUAUAGAGGAUAUAGUGAAUAUUACAUGAGGAUCACCCAUGUUCUUCAAAGCAUAUUCCUAGAAGGCUGAUGAA”: the “apparent Kd” value is, setting by setting: under setting [1], 44.8 nM; under setting [2], 83.6 nM.

In the case of “CUGACGAUGUAAGGAUAUGCUGAGGAUAACUCAGCAGAAGGUACAUGAGGAUCACCCAUGUAACGUCAGAAUAAUAAUAAUAAU”, the “apparent Kd” value under setting [1] is 12.6 nM and the “apparent Kd” value under setting [2] worked out at 23.1 nM.

Turning to “AUAAUGAGUCAAGGAUAUCCGAGCUGAAUGCUAGGAGAAGGUGACAUGAGGAUCACCCAUGUCUCUCCGAGCAUGGUAUUCUCA”, the “apparent Kd” value turned out to be 28.6 nM under setting [1] and 33.6 nM under setting [2].

As for “GGGUACAUCGGAGGAUAUCAUGUAAAUACAUGAGGAUCACCCAUGUCGUUGGAGACAUCGGAGAUUGAGAAGGCCGAUGUACCG”, the “apparent Kd” value under setting [3] was found to be 199 nM and the “apparent Kd” value under setting [4] amounted to 339 nM.

On to “CACUCACAUGAGGAUCACCCAUGUCCUAGCAGGUCAGGAUAUAGCUCGGAUGCGUUCAGUCUAGAAGGGACACGUU”, for which the “apparent Kd” value is, setting by setting: under setting [3], 156 nM; under setting [4], 111 nM.

In the case of “UUGCGGUCAGGAUAUGCAUGGCGGGACUUGCGUCGUGGCGUGGAGAAGGGACAUGAGGAUCACCCAUGUGGAGG”, the “apparent Kd” value by setting is: under setting [1], 97.1 nM; under setting [2], 99.3 nM.

With “GAAUAGGCAGGAUAUACAUGAGGAUCACCCAUGUGCUUGCGAUCGGCAAGCGAACAACGUAGAAGGGCCUUAAC”, the “apparent Kd” value under setting [1] worked out at 16.2 nM and the “apparent Kd” value under setting [2] worked out at 37.3 nM.

Take “GACUUGCGCACAGGAUAUCCACGGAGCGGACGUGGAGAAGGGUGACAUGAGGAUCACCCAUGUACGUAAGUCUGGAUCACUUCC”: the “apparent Kd” value under setting [3] was determined as 49.9 nM and the “apparent Kd” value under setting [4] came out at 37.9 nM.

Consider “UCAGCGGUGCAAGGAUAUAACACAAUUGUCCUUAGUCGAGACGAGUGACAUGAGGAUCACCCAUGUUAGAAGGUGUCCUGCUGG”, for which the “apparent Kd” value is 72 nM under setting [1] and 326 nM under setting [2].

“AUAAUUAUAUAUUUCACAAGAAUCAGAAGGCGUUACAUGAGGAUCACCCAUGUUUUGUAUAGUAACGAGGAUAUGAUAUGGAAA”: the “apparent Kd” value reads like this: under setting [1], 15.2 nM; under setting [2], 14 nM.

As to “GUAGAGUAAGGAUAUGUAGAAUAGGAUAGAAUGGUUAGAAUACAGAAGGUACAUGAGGAUCACCCAUGUAAUGU”, the “apparent Kd” value was 17.7 nM under setting [1] and 19.6 nM under setting [2].

On to “AAGAAACAUGAGGAUCACCCAUGUGAGGAUAUGAGCAAGAAAAGAAAAGAAAGAAGAAUCAGAAGGCACAAAGG”, for which the “apparent Kd” value reads like this: under setting [1], 39.6 nM; under setting [2], 75.7 nM.

Regarding “GUCUUCCUAGGAUAUACAUGAGGAUCACCCAUGUACAGUUUCGUCUUGGGAUACUCGCGUAGAAGGAGGUGGUU”, the “apparent Kd” value by setting is: under setting [1], 33.2 nM; under setting [2], 37.3 nM.

Regarding “CGAUAUAUGAAGGGCGAAAGCCCACAUGAGGAUCACCCAUGUAGAAGGCGAGCCGCAACGCGGCUCGAGGAUAUAUAGUAUACA”, the “apparent Kd” value under setting [1] was found to be 7.24 nM and the “apparent Kd” value under setting [2] was determined as 8.52 nM.

For the sequence “AUUAAACAUGAGGAUCACCCAUGUCAACAAAGUCGAGGAUAUGGGCAAAUAAAAUAUGAACCAGAAGGCGAAUAAU”, the “apparent Kd” value is 213 nM under setting [3] and 38.2 nM under setting [4].

As to “AUAUAUAUAUCAGGAUAUGGACAGGCCUGUCCGUAUUGAGACAGUAACAUGAGGAUCACCCAUGUCCAGAAGGGAUCUAUAUAU”, the “apparent Kd” value is, setting by setting: under setting [1], 40.5 nM; under setting [2], 49.4 nM.

As to “UAUGGUUAAGUCAGGAUAUACGUGCAGAUAUCUGAGUAGAAGGGACAUGAGGAUCACCCAUGUAUGGUAGUGUU”, the “apparent Kd” value amounted to 79.9 nM under setting [1] and 132 nM under setting [2].

Consider “UUGUGGGAGCAGGAUAUCUUAUUUUGGUUUUGUGGAGAAGGGCUGACAUGAGGAUCACCCAUGUGGUCCUAGAU”, for which the “apparent Kd” value runs as follows: under setting [1], 21.7 nM; under setting [2], 36.5 nM.

As to “GCUGUAAAUGAGAAGGCGAUCAUGAAACAUGAUCGAGGAUAUCAUGUUUACAUGAGGAUCACCCAUGUAUGGGUAUAUUGCAGC”, the “apparent Kd” value runs as follows: under setting [3], 618 nM; under setting [4], 19.6 nM.

As to “GACAUGAGGAUCACCCAUGUCCAACCAGAAGGCCAGGAAUCGGACCCGUGUAUCGGGUUCGAGAUGGAGGAUAUGGGCGCCGAA”, the “apparent Kd” value under setting [3] came out at 78.2 nM and the “apparent Kd” value under setting [4] worked out at 34.1 nM.

With “UGAUACUAAGAGAAGGUUCAAACUACAUAUUGCAUACAUGAGGAUCACCCAUGUUGGUGAAUAAGAAAGGAUAUUUUACUAUAU”, the “apparent Kd” value under setting [1] amounted to 48.2 nM and the “apparent Kd” value under setting [2] came out at 38.2 nM.

For the sequence “UUAGGCUGAAGAUCAAUUAAUUAACAUGAGGAUCACCCAUGUAAGGAUAUCAGCUCGAUUAGAGCUGAGAAGGUACAUGCAGCC”, the “apparent Kd” value by setting is: under setting [1], 110 nM; under setting [2], 565 nM.

With “ACAUGUCGUGAGAAGGACGGCGUGCAUAGCGCCGUAGGAUAUCAAGACAUGAGGAUCACCCAUGUACGCGUGUCCAGCCGUGCU”, the “apparent Kd” value under setting [1] was found to be 65.2 nM and the “apparent Kd” value under setting [2] came to 342 nM.

On to “CGAUGUUAUGCAGGAUAUCUCUCUUGAUUGAGGAGAGAAGGGCAUAGGGAGACAUACGCCUUAUUACAUGAGGAUCACCCAUGU”, for which the “apparent Kd” value is, setting by setting: under setting [1], 9.47 nM; under setting [2], 7.85 nM.

As to “GGAGCACACAUUAACAUGAGGAUCACCCAUGUCAAAAGACAUGAGGAUAUGGAUCCGAAAAGGAUCCAGAAGGCAUGGUUCUCC”, the “apparent Kd” value came to 365 nM under setting [3] and 19.6 nM under setting [4].

For the sequence “UGGUCAUCAUCAGGAUAUUAACAUGGGCUACAUUAAGAAGGGAUAGUGGGAGAGGAAGUGAAACAUGAGGAUCACCCAUGUUGU”, the “apparent Kd” value stood at 32.9 nM under setting [3] and 16.2 nM under setting [4].

On to “GUAGCAUACCGAGGAUAUUCAUACCGGAAACGGACAUGAGGAUCACCCAUGUGGCGAAAGCCUUGGGAGAAGGCGGUAUGCUAC”, for which the “apparent Kd” value is, setting by setting: under setting [3], 638 nM; under setting [4], 22.8 nM.

For “CAUACACAUGAGGAUCACCCAUGUGAGGAUAUGCGUACGUUGUCCGUAGGCGACGUGCGCAGAAGGCGCGAGGU”, the “apparent Kd” value by setting is: under setting [1], 37.7 nM; under setting [2], 35.9 nM.

Regarding “GGUGCGUUUGUGAGGAUAUGCUGGUCCUUGGAUCAGCAGAAGGCACAUGAGGAUCACCCAUGUGGUGUCCCUCC”, the “apparent Kd” value under setting [1] stood at 168 nM and the “apparent Kd” value under setting [2] turned out to be 291 nM.

With “UAUAUGUCAGGAUAUCGAUUGGUACGGGAUUCGGUACUGGUUGAGAAGGGACAUGAGGAUCACCCAUGUUUUUC”, the “apparent Kd” value reads like this: under setting [1], 37.8 nM; under setting [2], 162 nM.

“AUAGUUUUUGAGAAGGCAUUUCUUAAGUGAUCUUACUAGUACAUGAGGAUCACCCAUGUUUUGUAUGAGGAUAUCAGUAGGUUG”: the “apparent Kd” value by setting is: under setting [1], 33.9 nM; under setting [2], 31.7 nM.

Consider “AAUUGUCGUGAGGAUAUGUACGUUUUAGUAACGACAGAAGGCAUGACAUGAGGAUCACCCAUGUUGUAAUCUGG”, for which the “apparent Kd” value amounted to 82 nM under setting [1] and 429 nM under setting [2].

On to “GAUGUUUGAGGAUAUACAUGAGGAUCACCCAUGUGUGUCCAUACGCGUGAGUCUUCGUGUAGAAGGCGGGCGUC”, for which the “apparent Kd” value was determined as 14.1 nM under setting [1] and 15.5 nM under setting [2].

As to “GCCUCACAUGAGGAUCACCCAUGUCAGGAUAUGCCGAUCUUAUGGUCUGGUACGACGAGCAGAAGGGACAUGCA”, the “apparent Kd” value under setting [1] came out at 19.5 nM and the “apparent Kd” value under setting [2] came to 57.9 nM.

As for “AAGAUGUUAGGAUAUGCUGCUCGUCACAAAAGUGAUGAGUAGCAGAAGGAACAUGAGGAUCACCCAUGUAAAGA”, the “apparent Kd” value runs as follows: under setting [1], 31 nM; under setting [2], 55.3 nM.

For “CGGCCAUAUCGAGGAUAUAAGUCUAGGACAUGAGGAUCACCCAUGUAUGUCUUAGAAGGCGAUAUGGCCAGCCUGUUACAGGCA”, the “apparent Kd” value came out at 28.9 nM under setting [3] and 5.83 nM under setting [4].

Turning to “UGCCAGUUAGGAUAUGCACGCGCCGGUGACCUGCUACGGCUACAUGAGGAUCACCCAUGUAGAAGGAACUGGGC”, the “apparent Kd” value runs as follows: under setting [1], 19.6 nM; under setting [2], 20.2 nM.

Take “GGCGUUGAAGGAUAUUGAUAUCCGGACAUGAGGAUCACCCAUGUGAGACAUACUUAUAUGCGAGAAGGUCAGGCCC”: the “apparent Kd” value runs as follows: under setting [1], 160 nM; under setting [2], 139 nM.

As to “UUUAUGUCAGGAUAUGAUUAGAUCUACUUUUGUAGAUCUAAUCAGAAGGGACAUGAGGAUCACCCAUGUUUUUU”, the “apparent Kd” value under setting [1] was determined as 44.8 nM and the “apparent Kd” value under setting [2] worked out at 252 nM.

For the sequence “AAGGAUAGAGGAUAUACGUAGAUACAGAUUCAUGUAGAACUACAUGAGGAUCACCCAUGUAGAAGGCUAUCCUA”, the “apparent Kd” value runs as follows: under setting [1], 28.8 nM; under setting [2], 299 nM.

In the case of “UCAUACGUUGAGGAUAUGUCAGUUAGUAUAUUUACAGAAGGCGAUACAUGAGGAUCACCCAUGUUUAUGGGCAU”, the “apparent Kd” value came to 219 nM under setting [1] and 298 nM under setting [2].

In the case of “GUCGAUGUAGGAUAUUUCCACCCGCACAUGAGGAUCACCCAUGUGACCUUUUUCCGCUGGAAAGAAGGACGCGACA”, the “apparent Kd” value runs as follows: under setting [1], 19.8 nM; under setting [2], 28.4 nM.

Consider “UUUUUGUGAGGAUAUCAGUAGUAAAUAAAUAAAAUUACUACUGAGAAGGCACAUGAGGAUCACCCAUGUUUUUU”, for which the “apparent Kd” value runs as follows: under setting [1], 40.4 nM; under setting [2], 95.1 nM.
